Key:
[1] = target: T1, Adrenergic receptor alpha-2 (Rattus norvegicus, UniProt P22086+P19328+P22909); assay: Binding affinity against Alpha-2 adrenergic receptor is the ability to inhibit the specific [3H]clonidine binding (0.4 nM) to rat isolated brain membranes by 50% was reported; 2.5*10e-9; type: tissue-based, Membrane
T1 sequence (P22086 whole entry): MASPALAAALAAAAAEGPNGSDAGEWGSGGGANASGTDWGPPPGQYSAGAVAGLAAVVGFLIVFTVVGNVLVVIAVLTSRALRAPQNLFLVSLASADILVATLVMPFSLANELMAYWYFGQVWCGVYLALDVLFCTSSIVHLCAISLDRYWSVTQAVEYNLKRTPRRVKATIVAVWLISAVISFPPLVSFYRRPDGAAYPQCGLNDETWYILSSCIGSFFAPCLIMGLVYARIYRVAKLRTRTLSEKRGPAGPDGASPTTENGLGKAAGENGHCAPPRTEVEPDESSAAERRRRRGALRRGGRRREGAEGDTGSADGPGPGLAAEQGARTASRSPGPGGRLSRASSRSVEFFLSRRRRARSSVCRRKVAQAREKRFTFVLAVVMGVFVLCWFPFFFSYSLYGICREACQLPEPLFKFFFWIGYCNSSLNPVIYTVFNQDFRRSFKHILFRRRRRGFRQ
T1 sequence (P19328 whole entry): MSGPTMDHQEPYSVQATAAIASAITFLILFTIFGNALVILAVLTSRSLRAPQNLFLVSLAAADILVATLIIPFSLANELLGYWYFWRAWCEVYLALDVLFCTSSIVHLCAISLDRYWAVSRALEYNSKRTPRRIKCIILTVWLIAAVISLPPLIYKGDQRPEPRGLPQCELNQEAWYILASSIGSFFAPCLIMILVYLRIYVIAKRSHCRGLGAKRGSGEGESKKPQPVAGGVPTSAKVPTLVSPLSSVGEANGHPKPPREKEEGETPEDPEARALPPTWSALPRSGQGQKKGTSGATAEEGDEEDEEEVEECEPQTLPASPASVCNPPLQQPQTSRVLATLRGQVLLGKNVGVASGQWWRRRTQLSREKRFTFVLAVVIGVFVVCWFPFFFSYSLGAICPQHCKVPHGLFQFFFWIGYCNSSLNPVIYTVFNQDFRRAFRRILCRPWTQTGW
T1 sequence (P22909 whole entry): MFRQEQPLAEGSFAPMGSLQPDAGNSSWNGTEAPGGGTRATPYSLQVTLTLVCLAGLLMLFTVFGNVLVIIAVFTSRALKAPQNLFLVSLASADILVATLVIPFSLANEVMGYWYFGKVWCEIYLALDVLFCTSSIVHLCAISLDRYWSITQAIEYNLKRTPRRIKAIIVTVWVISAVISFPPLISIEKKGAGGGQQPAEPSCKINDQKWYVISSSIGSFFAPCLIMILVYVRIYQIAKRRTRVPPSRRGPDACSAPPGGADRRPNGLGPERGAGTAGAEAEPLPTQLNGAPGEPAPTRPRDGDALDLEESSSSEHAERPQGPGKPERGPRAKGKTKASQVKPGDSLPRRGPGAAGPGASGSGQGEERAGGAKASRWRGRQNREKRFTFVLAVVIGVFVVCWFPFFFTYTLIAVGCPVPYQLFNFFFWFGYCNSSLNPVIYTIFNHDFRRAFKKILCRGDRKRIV

[2] = test system: Rattus norvegicus; assay: Hypertensive activity (increase in arterial pressure to 60 mmHg)) after i.v. administration to pithed rats.
[3] = test system: Rattus norvegicus; assay: Hypotensive activity (25% decrease in arterial pressure) after i.v. administration to anesthetized normotensive rats.
[4] = target: T2, Adrenergic receptor alpha-1 (Rattus norvegicus, UniProt P15823+P23944+P43140); assay: Binding affinity against alpha-1 adrenergic receptor is the ability to inhibit the specific [3H]prazosin binding (0.2 nM) to rat isolated brain membranes by 50% was reported; 6.6*10e-7; type: tissue-based, Membrane
T2 sequence (P15823 whole entry): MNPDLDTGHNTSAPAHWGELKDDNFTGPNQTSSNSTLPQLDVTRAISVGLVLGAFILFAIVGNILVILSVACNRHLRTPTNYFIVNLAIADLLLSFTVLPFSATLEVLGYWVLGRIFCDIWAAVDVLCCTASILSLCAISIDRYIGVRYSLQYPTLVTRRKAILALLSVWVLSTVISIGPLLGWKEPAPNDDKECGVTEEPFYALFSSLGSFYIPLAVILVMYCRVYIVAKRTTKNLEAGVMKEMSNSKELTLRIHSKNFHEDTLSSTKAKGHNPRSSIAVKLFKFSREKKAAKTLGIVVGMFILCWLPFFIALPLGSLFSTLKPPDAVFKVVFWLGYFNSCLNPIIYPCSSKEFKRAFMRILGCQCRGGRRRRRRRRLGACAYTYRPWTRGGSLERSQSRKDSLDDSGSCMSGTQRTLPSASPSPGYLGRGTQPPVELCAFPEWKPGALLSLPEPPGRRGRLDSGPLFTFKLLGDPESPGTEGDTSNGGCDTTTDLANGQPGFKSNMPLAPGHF
T2 sequence (P23944 whole entry): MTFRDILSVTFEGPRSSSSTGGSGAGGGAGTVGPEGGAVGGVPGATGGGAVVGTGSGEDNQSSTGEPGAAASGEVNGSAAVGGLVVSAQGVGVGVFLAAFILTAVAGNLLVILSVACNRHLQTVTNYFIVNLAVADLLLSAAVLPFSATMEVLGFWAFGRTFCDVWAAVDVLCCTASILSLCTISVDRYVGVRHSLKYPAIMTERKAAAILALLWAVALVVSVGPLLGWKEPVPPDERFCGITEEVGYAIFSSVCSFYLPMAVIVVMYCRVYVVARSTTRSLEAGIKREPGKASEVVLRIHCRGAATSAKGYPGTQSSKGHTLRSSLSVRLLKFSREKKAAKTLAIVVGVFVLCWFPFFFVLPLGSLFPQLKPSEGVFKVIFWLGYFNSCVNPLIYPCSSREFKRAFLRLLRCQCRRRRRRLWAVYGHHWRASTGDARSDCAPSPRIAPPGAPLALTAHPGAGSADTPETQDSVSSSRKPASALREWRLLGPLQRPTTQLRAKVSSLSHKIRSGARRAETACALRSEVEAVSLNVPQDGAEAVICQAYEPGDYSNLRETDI
T2 sequence (P43140 whole entry): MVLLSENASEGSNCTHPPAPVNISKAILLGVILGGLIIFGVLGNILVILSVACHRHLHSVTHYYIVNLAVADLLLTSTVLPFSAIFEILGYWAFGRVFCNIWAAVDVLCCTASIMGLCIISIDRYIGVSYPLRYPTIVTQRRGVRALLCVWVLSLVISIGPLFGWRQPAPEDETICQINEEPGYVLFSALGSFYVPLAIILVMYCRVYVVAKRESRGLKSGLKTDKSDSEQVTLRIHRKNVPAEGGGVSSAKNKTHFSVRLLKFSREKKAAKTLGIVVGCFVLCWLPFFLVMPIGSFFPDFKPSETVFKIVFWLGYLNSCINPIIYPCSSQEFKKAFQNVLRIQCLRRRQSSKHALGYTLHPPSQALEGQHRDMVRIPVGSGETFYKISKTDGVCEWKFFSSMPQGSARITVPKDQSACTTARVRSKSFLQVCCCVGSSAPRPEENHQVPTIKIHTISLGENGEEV
Outline: (§1)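 Brain membranes were prepared from male Wistar rats (200–250 g, cerebellum removed) in ice-cold 50 mmol/L Tris-HCl, pH 7.7, with two 50000g spins, and used at 1 mg/mL protein (Lowry). […] Bound label was collected by vacuum filtration and counted. IC50 came from log probit analysis.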

[5] = target: T1, Adrenergic receptor alpha-2; assay: Inhibition of specific [3H]clonidine binding (0.4 nM) to rat brain membranes alpha2 adrenoceptor; type: cell membranes, Membrane
[6] = target: T1, Adrenergic receptor alpha-2; assay: Antagonist activity against B-HT 933-induced alpha-2-adrenoceptor-mediated vasoconstriction in pithed normotensive rats; type: functional
[7] = target: T1, Adrenergic receptor alpha-2; assay: Binding affinity against Alpha-2 adrenergic receptor is the ability to inhibit the specific [3H]-clonidine binding (0.4 nM) to rat isolated brain membranes by 50% was reported; 1*10e-6; type: tissue-based, Membrane
Outline: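 Whole rat brain (minus cerebellum) from male Wistar rats (200–250 g), homogenized in ice-cold 50 mM Tris-HCl pH 7.7 and washed twice at 50000g. […] Bound ligand was collected by rapid filtration and counted. IC50 was derived by log-probit analysis.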

[8] = target: T2, Adrenergic receptor alpha-1; assay: Binding affinity against alpha-1 adrenergic receptor is the ability to inhibit the specific [3H]prazosin binding (0.2 nM) to rat isolated brain membranes by 50% was reported; 6.5*10e-5; parameters: species or system Membrane
[9] = target: T1, Adrenergic receptor alpha-2; assay: Binding affinity against Alpha-2 adrenergic receptor is the ability to inhibit the specific [3H]clonidine binding (0.4 nM) to rat isolated brain membranes by 50% was reported; 3.0*10e-8; type: tissue-based, Membrane
[10] = target: T2, Adrenergic receptor alpha-1; assay: Binding affinity against alpha-1 adrenergic receptor is the ability to inhibit the specific [3H]prazosin binding (0.2 nM) to rat isolated brain membranes by 50% was reported; 1.6*10e-6; type: tissue-based, Membrane; outline: as §1
[11] = target: Adrenergic receptor alpha-2 (Homo sapiens) (UniProt P08913+P18825+P18089); conditions: Oryctolagus cuniculus
[12] = target: T1, Adrenergic receptor alpha-2; assay: Inhibition of specific [3H]-clonidine binding (0.4 nM) to rat brain membranes alpha-2 adrenoceptor; 2.8*10e-7; type: cell membranes, Membrane

CC(Oc1c(Cl)cccc1Cl)C1=NCCN1 (stereo unspecified) [LOFEXIDINE]
IC50 [1]: 2.5 nM
pC60 [2]: 1.99 uM kg-1
pC25 [3]: 2.09 uM kg-1
IC50 [4]: 660 nM

c1ccc2c(c1)OCC(CN1CCCCC1)O2 (stereo unspecified) [PIPEROXAN]
IC50 [5]: 140 nM
pA2 [6]: 6.23

Cn1cc2c(NC3=NCCN3)cccc2n1 [INDANIDINE]
pC60 [2]: -0.24 uM kg-1
IC50 [7]: 1000 nM
IC50 [8]: 65000 nM

c1ccc2c(c1)CCCC2C1=NCCN1 (stereo unspecified) [TETRAHYDROZOLINE]
pC60 [2]: 0.9 uM kg-1
pC25 [3]: -0.16 uM kg-1
IC50 [9]: 30 nM
IC50 [10]: 1600 nM

c1ccc(CC2=NCCN2)cc1 [TOLAZOLINE]
pA2 [6]: 5.82
pC30 [11]: 6.15
IC50 [12]: 280 nM
